Series [1] is described as follows: Inhibition of His-tagged catalytic domain Trypanosoma brucei brucei PDEB1 expressed in baculovirus infected insect Sf21 cells.
Series [2] is described as follows: Inhibition of His-tagged catalytic domain Trypanosoma brucei brucei PDEB1 expressed in baculovirus infected insect Sf21 cells at 100 uM. Summed up:
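Inhibitor preincubated 10 min before substrate, final DMSO 2%, 5% or 10%. BioMol green phosphate read at 620nm. Initial-velocity change versus vehicle; mean of ≥3 independent experiments.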

The nature of series [3]: Inhibition of His-tagged catalytic domain Trypanosoma brucei brucei PDEB2 expressed in baculovirus infected insect Sf21 cells.
Series [4] has as its system Trypanosoma brucei brucei. The experiment in a line: Antitrypanosomal activity against blood stream Trypanosoma brucei brucei 427 after 48 hrs by Alamar blue assay. Format: functional, organism-based. Particulars: Trypanosoma brucei, 427, 48 h. In general terms: The colour change of resazurin is a common sign of viable cells or microbes.
The nature of series [5]: Inhibition of His-tagged catalytic domain Trypanosoma brucei brucei PDEB1 expressed in baculovirus infected insect Sf21 cells at 10 uM. Summed up:
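Single-concentration screen of purified His-tagged TbrPDEB1 catalytic domain (0.25 µg) at 37°C in 10 mM Tris pH 7.4, 0.2 mg/ml BSA, 10 mM MgCl2, 25 µM cAMP and excess 5'-nucleotidase. Inhibitor in DMSO (2%, 5% or 10% final) preincubated 10 min before substrate. BioMol green phosphate read-out at 620 nm; percent inhibition of initial velocity versus vehicle control.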

For series [6], the system named is Trypanosoma brucei brucei. The series is described as follows: Cytotoxicity against Trypanosoma brucei brucei at 100 uM.

As usually defined, the IC50 is the concentration that gives 50% inhibition. As a reminder, the inhibition is the percentage by which the read-out fell short of the control. What is called EC50 is the concentration giving half of the maximal effect. Read a low EC50 as greater potency.

Each structure is given as a SMILES string. Where only a bound is given, the exact number is not on record here.

For `COc1ccc(C2CNC(=O)C2)cc1OC1CCCC1` (stereo unspecified) [ROLIPRAM], the IC50 in series [1] was greater than 100 µM. Turning to `COc1cc2ncnc(N3CC[C@@H](Oc4cnc5ccccc5n4)C3)c2cc1OC`, the inhibition in series [2] is greater than 55%. In series [1], `O=C(Nc1c(Cl)cncc1Cl)c1ccc(OC(F)F)c(OCC2CC2)c1` [ROFLUMILAST] registered an IC50 greater than 100 µM.

For the compound `CCOc1cc(C(=O)Nc2c(Cl)cncc2Cl)ccc1OC`, the 50% inhibitory concentration (IC50) in series [1] worked out at 16.5 µM; in series [3], 34 µM. For `COc1ccc(C(=O)Nc2c(Cl)cncc2Cl)cc1OC1CCCC1`, the IC50 is 4.7 µM in series [1] and 11.4 µM in series [3]. The compound further registered an EC50 in series [4] of 9.57 µM. The compound also displayed an inhibition in series [2] greater than 50%. In series [1], `COc1ccc(C(=O)Nc2c(Cl)cncc2Cl)c(Cl)c1OC` had an IC50 greater than 100 µM.

Take `COc1ccc(C(=O)Nc2c(Cl)cncc2Cl)cc1OCc1ccccc1`: the figures for the IC50 in series [1] and in series [3] were 12.5 µM and 11.2 µM, respectively. The compound further gave an EC50 in series [4] of 10.1 µM. The compound `COc1cccc(Nc2c(C(N)=O)cnc3c(C)cc(S(=O)(=O)c4cccc(C(=O)N(C)C)c4)cc23)c1` showed an inhibition in series [5] greater than 50%. `COc1cc(C(=O)Nc2c(Cl)cncc2Cl)cc(OC)c1OC`: the IC50 in series [1] was greater than 100 µM. Besides, the EC50 in series [4] is greater than 100 µM. The Activity in series [6] is 10%. Regarding `COc1cc2c(cc1OC)-c1c/c(=N\c3c(C)cc(C)cc3C)n(C)c(=O)n1CC2` [TREQUINSIN], the half-inhibitory concentration (IC50) in series [1] was 12 µM; in series [3], 25.4 µM. The same compound gave an EC50 in series [4] of 5.8 µM. Also, in series [2], the inhibition is greater than 50%. For the compound `COc1cc(Cl)c(C(=O)Nc2c(Cl)cncc2Cl)cc1OC`, the IC50 in series [1] is greater than 100 µM. Consider `CS(=O)(=O)Oc1ccc2c(NC(N)=O)c(C(=O)c3ccc(Cl)cc3Cl)oc2c1`, for which the IC50 in series [1] and in series [3] was greater than 10 µM throughout. In series [5], `Cc1noc(/C(=C/c2cccc(-c3cc(C(C)(C)S(C)(=O)=O)cc4cccnc34)c2)c2ccc(S(C)(=O)=O)cc2)n1` returned an inhibition greater than 50%. As to `COc1ccc(C(=O)Nc2c(Cl)cncc2Cl)cc1OC`, the IC50 in series [1] and in series [3] was greater than 100 µM each time. Consider `CCCCOc1cc(C(=O)Nc2c(Cl)cncc2Cl)ccc1OC`, for which the IC50 is 7.7 µM in series [1] and 14.3 µM in series [3]. The compound further showed an EC50 in series [4] of 17.7 µM. `COc1cc(C(=O)Nc2c(Cl)cncc2Cl)ccc1OC(C)=O` displayed an IC50 in series [1] greater than 100 µM. Turning to `COc1ccc(C(=O)Nc2c(Cl)cncc2Cl)cc1OC(C)C`, the IC50 in series [1] and in series [3] was greater than 30 µM each time. The compound also yielded an EC50 in series [4] of 27.6 µM. Turning to `CCCOc1cc(C(=O)Nc2c(Cl)cncc2Cl)ccc1OC`, the IC50 in series [1] is 13.6 µM; in series [3], 9.4 µM. The compound also had a 50% effective concentration (EC50) in series [4] of 13 µM.

`CCCCOc1cc(CC2CNC(=O)N2)ccc1OC` (stereo unspecified) [RO-201724] displayed an IC50 in series [1] greater than 100 µM. `OCCN(CCO)c1nc(N2CCCCC2)c2nc(N(CCO)CCO)nc(N3CCCCC3)c2n1` [DIPYRIDAMOLE] came in with an IC50 in series [1] of 72 µM. The same compound gave an inhibition in series [2] greater than 50%. Compound `CCOc1ccc(C(=O)Nc2c(Cl)cncc2Cl)cc1OCC` returned an IC50 in series [1] greater than 100 µM.

The values above are taken from ChEMBL document CHEMBL1921779, “Pharmacological validation of Trypanosoma brucei phosphodiesterases B1 and B2 as druggable targets for African sleeping sickness” (J Med Chem, 2011).
